# Test results from ChEMBL document CHEMBL1130253 (J Med Chem, 1997).
# Assays:
# CCRF-CEM = experiment: Concentration required to inhibit against HIV strain IIIB in CEM cell; assay type: functional; conditions: Homo sapiens, read-out: ED50 (the source's name)
# [1] = The area under curve (50 mg/kg) administered orally in rat; assay type: ADME, organism-based; conditions: in vivo, po
# Outline: (§1)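 Male Sprague-Dawley rats (n = 3), beagle dogs (1M/1F), female cynomolgus monkeys and marmosets (1M/1F). Dosed 12.5–25 mg/kg iv or 25–50 mg/kg oral in 5% dextrose, or propylene glycol:water 50:50 for marmosets. Fasted groups fasted overnight. Venous blood sampled predose to 48 h. Plasma stored at -20 °C, extracted and assayed by HPLC-UV. Mean (SD) reported for rats.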
# [2] = The area under curve (25 mg/kg) administered orally in monkey; assay type: ADME, organism-based; conditions: simiiformes, in vivo, po; outline: as §1
# [3] = The maximum plasma concentration (15 mg/kg) administered intravenously in dog; assay type: ADME, organism-based, Canis lupus familiaris; parameters: dose 15 mg/kg, route intravenous; conditions: iv; outline: as §1
# [4] = Elimination rate constant of the compound(800 mg/kg) administered orally in human; assay type: ADME, organism-based; conditions: in vivo, po
# Outline: (§2)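 Healthy human volunteers given single oral doses of 100–800 mg with food. Plasma PK parameters reported as mean ± SD of four subjects per dose. Tmax reported as median.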
# [5] = The maximum time for retention (12.5 mg/kg) administered intravenously in marmoset; assay type: ADME, organism-based; conditions: callithrix, in vivo, iv; outline: as §1
# [6] = The maximum time for retention (25 mg/kg) administered orally in monkey; assay type: ADME, organism-based; conditions: simiiformes, in vivo, po
# Outline: (§3)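 Plasma pharmacokinetics in male Sprague-Dawley rats (n = 3), beagle dogs (1 male, 1 female), female cynomolgus monkeys (2) and marmosets (1 male, 1 female). Single iv (12.5-25 mg/kg) or oral (25-50 mg/kg) dose. Vehicle was 5% dextrose for rat, dog and monkey, and propylene glycol:water (50:50) for marmoset. Venous blood was drawn predose and up to 48 h. Plasma was stored at -20 °C, extracted and assayed by HPLC-UV. Values are means.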
# [7] = The area under curve (100 mg/kg) administered orally in humans; assay type: ADME, organism-based; conditions: human, in vivo, po; outline: as §2
# [8] = Elimination rate constant of the compound(25 mg/kg) administered orally in monkey; assay type: ADME, organism-based; conditions: simiiformes, in vivo, po, read-out: T1/2 el (converted); outline: as §1
# [9] = Elimination rate constant of the compound(12.5 mg/kg) administered intravenously in rmonkey; assay type: ADME, organism-based; conditions: simiiformes, in vivo, iv, read-out: T1/2 el (converted); outline: as §1
# [10] = The area under curve (12.5 mg/kg) administered intravenously in marmoset; assay type: ADME, organism-based; conditions: callithrix, in vivo, iv; outline: as §1
# [11] = Elimination rate constant of the compound(100 mg) administered orally in human; conditions: in vivo, po, read-out: T1/2 el (converted)
# [12] = The maximum time for retention (12.5 mg/kg) administered intravenously in monkey; assay type: ADME, organism-based; conditions: simiiformes, in vivo, iv; outline: as §1
# [13] = The maximum time for retention (50 mg/kg) administered orally in fasted rat; assay type: ADME, organism-based; conditions: in vivo, po
# Outline: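 Male Sprague-Dawley rats (n = 3) were fasted overnight, then given a single oral dose (25-50 mg/kg range) in 5% dextrose. Jugular, femoral or cephalic blood was sampled predose and up to 48 h. Plasma was separated at once, held at -20 °C, extracted and quantified by HPLC with UV detection. Values are the mean of three rats.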
# [14] = Oral bioavailability (50 mg/kg) in rat; assay type: ADME, organism-based; conditions: in vivo; outline: as §1
# [15] = The maximum time for retention (30 mg/kg) administered orally in dog; assay type: ADME, organism-based, Canis lupus familiaris; conditions: in vivo, po; outline: as §3
# [16] = Elimination rate constant of the compound(25 mg/kg) administered intravenously in rat; assay type: ADME, organism-based; conditions: in vivo, iv, read-out: T1/2 el (converted); outline: as §1
# [17] = The area under curve (400 mg/kg) administered orally in humans; assay type: ADME, organism-based; conditions: human, in vivo, po; outline: as §2
# [18] = The maximum plasma concentration (200 mg/kg) administered orally in human; assay type: ADME, organism-based; parameters: route oral; conditions: po; outline: as §2
# [19] = Elimination rate constant of the compound(30 mg/kg) administered orally in dog; assay type: ADME, organism-based, Canis lupus familiaris; conditions: in vivo, po, read-out: T1/2 el (converted); outline: as §1
# [20] = The maximum plasma concentration (100 mg/kg) administered orally in human; assay type: ADME, organism-based; parameters: route oral; conditions: po; outline: as §2
# [21] = Oral bioavailability (25 mg/kg) in monkey; assay type: ADME, organism-based; conditions: primates, in vivo; outline: as §1
# [22] = The maximum plasma concentration (25 mg/kg) administered intravenously in rat; assay type: ADME, organism-based; parameters: dose 25 mg/kg, route intravenous; conditions: iv; outline: as §1
# [23] = The maximum time for retention (400 mg) administered orally in human; conditions: in vivo, po
# [24] = The area under curve (25 mg/kg) administered orally in marmoset; assay type: ADME, organism-based; conditions: callithrix, in vivo, po; outline: as §1
# [25] = The maximum plasma concentration (25 mg/kg) administered orally in marmoset; assay type: ADME, organism-based; parameters: dose 25 mg/kg, route oral; conditions: callithrix, po; outline: as §1
# [26] = The maximum plasma concentration (12.5 mg/kg) administered intravenously in marmoset; assay type: ADME, organism-based; parameters: dose 12.5 mg/kg, route intravenous; conditions: callithrix, iv; outline: as §1
# [27] = Elimination rate constant of the compound(200 mg/kg) administered orally in human; assay type: ADME, organism-based; conditions: in vivo, po, read-out: T1/2 el (converted); outline: as §2
# [28] = The maximum time for retention (50 mg/kg) administered orally in rat; assay type: ADME, organism-based; conditions: in vivo, po; outline: as §3
# [29] = The maximum time for retention (200 mg) administered orally in human; conditions: in vivo, po
# [30] = The maximum plasma concentration (400 mg/kg) administered orally in human; assay type: ADME, organism-based; parameters: route oral; conditions: po; outline: as §2
# Homo sapiens [31] = experiment: The maximum time for retention (800 mg) administered orally in human; conditions: in vivo, po
# [32] = The maximum plasma concentration (30 mg/kg) administered orally in dog; assay type: ADME, organism-based, Canis lupus familiaris; parameters: dose 30 mg/kg, route oral; conditions: po; outline: as §1
# [33] = The maximum plasma concentration (25 mg/kg) administered orally in monkey; assay type: ADME, organism-based; parameters: dose 25 mg/kg, route oral; conditions: simiiformes, po; outline: as §1
# [34] = The maximum time for retention (100 mg) administered orally in human; conditions: in vivo, po
# [35] = Elimination rate constant of the compound(12.5 mg/kg) administered intravenously in marmoset; assay type: ADME, organism-based; conditions: callithrix, in vivo, iv, read-out: T1/2 el (converted); outline: as §1
# [36] = The area under curve (50 mg/kg) administered orally in fasted rat; assay type: ADME, organism-based; conditions: in vivo, po; outline: as §1
# [37] = The maximum time for retention (15 mg/kg) administered intravenously in dog; assay type: ADME, organism-based, Canis lupus familiaris; conditions: in vivo, iv; outline: as §1
# Homo sapiens [38] = experiment: The maximum plasma concentration (800 mg/kg) administered orally in human; assay type: ADME, organism-based; parameters: route oral; conditions: in vivo, po; outline: as §2
# [39] = The maximum time for retention (25 mg/kg) administered orally in marmoset; assay type: ADME, organism-based; conditions: callithrix, in vivo, po; outline: as §3
# [40] = The area under curve (25 mg/kg) administered intravenously in rat; assay type: ADME, organism-based; conditions: in vivo, iv; outline: as §1
# [41] = The maximum plasma concentration (50 mg/kg) administered orally in rat; assay type: ADME, organism-based; parameters: dose 50 mg/kg, route oral; conditions: po; outline: as §1
# [42] = Elimination rate constant of the compound(15 mg/kg) administered intravenously in dog; assay type: ADME, organism-based, Canis lupus familiaris; conditions: in vivo, iv, read-out: T1/2 el (converted); outline: as §1
# [43] = Oral bioavailability (50 mg/kg) in fasted rat; assay type: ADME, organism-based; conditions: in vivo; outline: as §1
# [44] = The maximum plasma concentration (12.5 mg/kg) administered intravenously in monkey; assay type: ADME, organism-based; parameters: dose 12.5 mg/kg, route intravenous; conditions: simiiformes, iv; outline: as §1
# [45] = Elimination rate constant of the compound(50 mg/kg) administered orally in fasted rat; assay type: ADME, organism-based; conditions: in vivo, po, read-out: T1/2 el (converted); outline: as §1
# [46] = The area under curve (30 mg/kg) administered orally in dog; assay type: ADME, organism-based, Canis lupus familiaris; conditions: in vivo, po; outline: as §1
# [47] = Oral bioavailability (30 mg/kg) in dog; assay type: ADME, organism-based, Canis lupus familiaris; conditions: in vivo; outline: as §1
# [48] = Oral bioavailability (25 mg/kg) in marmoset; assay type: ADME, organism-based; conditions: primates, in vivo; outline: as §1
# [49] = The area under curve (12.5 mg/kg) administered intravenously in monkey; assay type: ADME, organism-based; conditions: simiiformes, in vivo, iv; outline: as §1
# [50] = Elimination rate constant of the compound(25 mg/kg) administered orally in marmoset; assay type: ADME, organism-based; conditions: callithrix, in vivo, po, read-out: T1/2 el (converted); outline: as §1
# [51] = Elimination rate constant of the compound(400 mg/kg) administered orally in human; assay type: ADME, organism-based; conditions: in vivo, po, read-out: T1/2 el (converted); outline: as §2
# [52] = The maximum time for retention (25 mg/kg) administered intravenously in rat; assay type: ADME, organism-based; conditions: in vivo, iv; outline: as §3
# Homo sapiens [53] = experiment: The area under curve (800 mg/kg) administered orally in humans; assay type: ADME, organism-based; conditions: in vivo, po; outline: as §2
# [54] = The area under curve (15 mg/kg) administered intravenously in dog; assay type: ADME, organism-based, Canis lupus familiaris; conditions: in vivo, iv; outline: as §1
# [55] = The maximum plasma concentration (50 mg/kg) administered orally in fasted rat; assay type: ADME, organism-based; parameters: dose 50 mg/kg, route oral; conditions: po; outline: as §1
# [56] = target: Human immunodeficiency virus type 1 protease (Human immunodeficiency virus 1, UniProt Q72874); experiment: Inhibitory activity against HIV-1 protease
structure (smiles),measurement,setting,value
CS(=O)(=O)O.Cc1c(O)cccc1C(=O)N[C@@H](CSc1ccccc1)[C@H](O)CN1C[C@H]2CCCC[C@H]2C[C@H]1C(=O)NC(C)(C)C [NELFINAVIR MESYLATE],EC50,CCRF-CEM,0.014 µM
same,AUC,[1],6090 ng·h/mL
same,AUC,[2],6290 ng·h/mL
same,Cmax,[3],11900 ng/mL
same,T1/2 el,[4],3.37 h
same,Tmax,[5],4.8 min
same,Tmax,[6],3 h
same,AUC,[7],1250 ng·h/mL
same,half-life,[8],3 h
same,half-life,[9],1.47 h
same,AUC,[10],6630 ng·h/mL
same,half-life,[11],1.72 h
same,Tmax,[12],4.8 min
same,Tmax,[13],1.39 h
same,bioavailability,[14],43%
same,Tmax,[15],3 h
same,half-life,[16],1.26 h
same,AUC,[17],7560 ng·h/mL
same,Cmax,[18],439 ng/mL
same,half-life,[19],7.72 h
same,Cmax,[20],313 ng/mL
same,bioavailability,[21],9%
same,Cmax,[22],12700 ng/mL
same,Tmax,[23],4 h
same,AUC,[24],2890 ng·h/mL
same,Cmax,[25],840 ng/mL
same,Cmax,[26],5670 ng/mL
same,half-life,[27],2.21 h
same,Tmax,[28],2.82 h
same,Tmax,[29],3 h
same,Cmax,[30],1580 ng/mL
same,T max,Homo sapiens [31],3.5 h
same,Cmax,[32],1220 ng/mL
same,Cmax,[33],1590 ng/mL
same,Tmax,[34],3 h
same,half-life,[35],1.23 h
same,AUC,[36],4040 ng·h/mL
same,Tmax,[37],4.8 min
same,Cmax,Homo sapiens [38],3163 ng/mL
same,Tmax,[39],1 h
same,AUC,[40],7010 ng·h/mL
same,Cmax,[41],1340 ng/mL
same,half-life,[42],1.18 h
same,bioavailability,[43],29%
same,Cmax,[44],7990 ng/mL
same,half-life,[45],1.07 h
same,AUC,[46],13300 ng·h/mL
same,bioavailability,[47],35%
same,bioavailability,[48],10%
same,AUC,[49],10400 ng·h/mL
same,half-life,[50],2.04 h
same,half-life,[51],2.28 h
same,Tmax,[52],3.6 min
same,AUC,Homo sapiens [53],22200 ng·h/mL
same,AUC,[54],11200 ng·h/mL
same,Cmax,[55],1470 ng/mL
Cc1c(O)cccc1C(=O)N[C@@H](CSc1ccc2ccccc2c1)[C@H](O)CN1C[C@H]2CCCC[C@H]2C[C@H]1C(=O)NC(C)(C)C,EC50,CCRF-CEM,0.1 µM
same,Ki,[56],0.098 µM
